Laboratory results reported in ChEMBL document CHEMBL1932953, “New anthranilic acid based antagonists with high affinity and selectivity for the human cholecystokinin receptor 1 (hCCK1-R)” (J Med Chem, 2011).
One block for each compound: values may come before it. The source made the active and inactive calls. No cut-off for these calls is given here.

Columns and labels:
[1] = Displacement of [125I]-BH-CCK8 from CCK2 receptor in Hartley guinea pig cerebral cortex after 120 hrs by gamma-counting; type: tissue-based, Cavia porcellus; settings: in the assay text read “after 120 mins” for “after 120 hrs”
Summary of the method: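 Cortical membranes (0.5 mg protein/ml) are incubated with 25 pM [125I]BH-CCK-8 for 120 min at 25 °C. The buffer is 10 mM Hepes, 118 mM NaCl, 4.7 mM KCl, 5 mM MgCl2, 1 mM EGTA, pH 6.5, with 0.2 mg/mL bacitracin. Samples are vacuum-filtered on GF/B and gamma-counted, with nonspecific binding defined with 1 μM CCK-8. IC50 comes from curve fitting, or ISB% is taken at the top concentration tested.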

[2] = target: T1, Cholecystokinin receptor type A (Rattus norvegicus, UniProt P30551); test: Displacement of [125I]-BH-CCK8 from CCK1 receptor in Sprague-Dawley rat pancreatic acini after 120 hrs by gamma-counting; settings: in the assay text read “after 30 mins” for “after 120 hrs”
T1 sequence (P30551 whole entry): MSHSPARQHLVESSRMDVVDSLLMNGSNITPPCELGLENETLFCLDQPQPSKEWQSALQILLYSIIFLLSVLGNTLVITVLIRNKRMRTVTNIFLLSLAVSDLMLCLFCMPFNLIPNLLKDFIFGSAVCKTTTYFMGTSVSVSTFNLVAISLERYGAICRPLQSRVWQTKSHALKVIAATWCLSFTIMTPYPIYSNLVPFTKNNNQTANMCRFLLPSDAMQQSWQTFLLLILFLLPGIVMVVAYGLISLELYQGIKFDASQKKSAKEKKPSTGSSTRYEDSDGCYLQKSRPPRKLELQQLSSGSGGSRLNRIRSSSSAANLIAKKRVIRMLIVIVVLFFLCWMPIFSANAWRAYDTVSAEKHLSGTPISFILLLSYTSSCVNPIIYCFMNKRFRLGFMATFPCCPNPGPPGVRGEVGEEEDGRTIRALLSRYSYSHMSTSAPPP
Summary of the method: (§1)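 Rats fasted 18–24 h with free water. Acini isolated by enzymatic digestion are incubated with 25 pM [125I]BH-CCK-8 and competitors at 37 °C for 30 min in a shaking bath. Ice-cold Hepes-Ringer pH 7.4 is added, the tubes are centrifuged 5 min at 12500g, and pellet radioactivity is counted. IC50 comes from curve fitting, or ISB% is taken at the top concentration tested.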

[3] = target: T2, Cholecystokinin receptor type A (Homo sapiens, UniProt P32238); test: Displacement of [125I]BH-(Thr,-Nle)-CCK-9 from human CCK1 receptor expressed in COS-7 cells after 60 mins by gamma counting; type: cell-based
T2 sequence (P32238 whole entry): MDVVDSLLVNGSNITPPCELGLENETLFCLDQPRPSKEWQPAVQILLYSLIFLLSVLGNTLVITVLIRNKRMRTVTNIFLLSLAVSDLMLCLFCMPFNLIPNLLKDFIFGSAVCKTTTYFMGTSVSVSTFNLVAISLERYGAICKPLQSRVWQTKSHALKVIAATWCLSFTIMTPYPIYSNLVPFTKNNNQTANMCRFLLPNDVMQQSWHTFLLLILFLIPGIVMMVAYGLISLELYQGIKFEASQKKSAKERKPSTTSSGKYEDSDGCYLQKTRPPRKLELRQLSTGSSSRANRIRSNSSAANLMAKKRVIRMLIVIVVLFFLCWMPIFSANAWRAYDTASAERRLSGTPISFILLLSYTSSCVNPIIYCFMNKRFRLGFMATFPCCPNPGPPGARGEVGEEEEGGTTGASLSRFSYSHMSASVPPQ

[4] = target: T3, Gastrin/cholecystokinin type B receptor (Homo sapiens, UniProt P32239); test: Displacement of [125I]BH-(Thr,-Nle)-CCK-9 from human CCK2 receptor expressed in COS-7 cells after 60 mins by gamma counting; type: cell-based
T3 sequence (P32239 whole entry): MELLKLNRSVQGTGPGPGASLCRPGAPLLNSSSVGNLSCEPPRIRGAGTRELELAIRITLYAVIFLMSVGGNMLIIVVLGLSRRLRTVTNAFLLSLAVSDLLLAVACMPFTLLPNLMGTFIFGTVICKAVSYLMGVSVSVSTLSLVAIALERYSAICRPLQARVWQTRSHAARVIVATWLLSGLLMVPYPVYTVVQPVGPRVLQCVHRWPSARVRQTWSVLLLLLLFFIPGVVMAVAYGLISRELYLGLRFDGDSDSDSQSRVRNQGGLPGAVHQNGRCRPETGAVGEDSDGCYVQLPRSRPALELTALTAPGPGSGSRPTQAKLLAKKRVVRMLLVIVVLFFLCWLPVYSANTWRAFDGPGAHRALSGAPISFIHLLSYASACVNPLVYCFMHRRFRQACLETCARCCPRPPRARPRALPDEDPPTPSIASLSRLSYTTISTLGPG

[5] = Antagonist activity at CCK1 receptor in Hartley guinea pig gall bladder assessed as inhibition of CCK8-induced contraction; type: functional, tissue-based, Cavia porcellus
Summary of the method: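 Circular smooth-muscle strips (about 3 mm × 15 mm) in Krebs–Henseleit at 32 °C, gassed 95% O2/5% CO2, resting tension 0.5 g, isometric recording. After 60 min equilibration with washes every 15 min, antagonist or vehicle is given 5 min before a submaximal (70–80%) CCK-8 concentration. Response is % inhibition of contraction, and IC50 comes from the regression line.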

[6] = target: T4, Cholecystokinin receptor type A (Homo sapiens) (UniProt P32238); test: Antagonist activity at human CCK1 receptor expressed in COS7 cells assessed as inhibition of (Thr,Nle)-CCK9-induced inositol phosphate production using myo-2-[3H]inositol after 60 mins by scintillation counting; type: functional, cell-based; settings: COS-7
T4 sequence (whole entry): T2 sequence (P32238 whole entry)
Summary of the method: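 COS-7 cells transiently transfected (DEAE-dextran) with receptor cDNA are labelled overnight with 2 μCi/ml myo-2-[3H]inositol. They are preincubated 30 min in DMEM with 20 mM LiCl at 37 °C, then incubated 60 min at 37 °C in PI buffer pH 7.45 with ligands at various concentrations. Inositol phosphates are separated on Dowex AG 1-X8 formate columns and counted by β scintillation.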

[7] = Apparent selectivity index, ratio of IC50 for CCK2 receptor in Hartley guinea pig cerebral cortex to IC50 for CCK1 receptor in Sprague-Dawley rat pancreatic acini; type: tissue-based
[8] = organism: Homo sapiens; test: Apparent selectivity index, ratio of Ki for human CCK2 receptor to Ki for human CCK1 receptor
[9] = target: T5, Cholecystokinin receptor type A (Rattus norvegicus) (UniProt P30551); test: Displacement of [125I]-BH-CCK8 from CCK1 receptor in Sprague-Dawley rat pancreatic acini at 10 uM after 120 hrs by gamma-counting; settings: in the assay text read “after 30 mins” for “after 120 hrs”; summary of the method: as §1
T5 sequence (whole entry): T1 sequence (P30551 whole entry)

[10] = target: T5, Cholecystokinin receptor type A (Rattus norvegicus); test: Displacement of [125I]-BH-CCK8 from CCK1 receptor in Sprague-Dawley rat pancreatic acini at 3 uM after 120 hrs by gamma-counting; settings: in the assay text read “after 30 mins” for “after 120 hrs”; summary of the method: as §1
[11] = organism: Cavia porcellus; test: Displacement of [125I]-BH-CCK8 from CCK2 receptor in Hartley guinea pig cerebral cortex at 30 uM […] by gamma-counting; type: tissue-based
[12] = target: T2, Cholecystokinin receptor type A; test: Displacement of [3H]-SR-27897 from wild type human CCK1 receptor expressed in COS7 cells after 60 mins […]; type: cell-based, COS-7
Summary of the method: (§2)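 Wild-type or mutant receptor cDNA in pRFE-Neo (2 μg/plate) was transiently transfected into COS-7 cells by modified DEAE-dextran, and cells were replated 24 h later. After about 24 h more, cells were incubated 60 min at 37 °C in DMEM with 0.1% BSA, 1.83 nM [3H]SR-27,897 and competitors. Cells were washed in cold PBS with 2% BSA, lysed in 0.1 N NaOH, and counted by scintillation. Values are mean ± SEM, at least three experiments in duplicate.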

[13] = target: Cholecystokinin receptor type A (Homo sapiens, UniProt P32238, W39A); test: Displacement of [3H]-SR-27897 from human CCK1 W39A mutant receptor expressed in COS7 cells after 60 mins […]; type: cell-based, COS-7; summary of the method: as §2
Sequence of Cholecystokinin receptor type A (Homo sapiens, UniProt P32238, W39A) (P32238 whole entry W39A): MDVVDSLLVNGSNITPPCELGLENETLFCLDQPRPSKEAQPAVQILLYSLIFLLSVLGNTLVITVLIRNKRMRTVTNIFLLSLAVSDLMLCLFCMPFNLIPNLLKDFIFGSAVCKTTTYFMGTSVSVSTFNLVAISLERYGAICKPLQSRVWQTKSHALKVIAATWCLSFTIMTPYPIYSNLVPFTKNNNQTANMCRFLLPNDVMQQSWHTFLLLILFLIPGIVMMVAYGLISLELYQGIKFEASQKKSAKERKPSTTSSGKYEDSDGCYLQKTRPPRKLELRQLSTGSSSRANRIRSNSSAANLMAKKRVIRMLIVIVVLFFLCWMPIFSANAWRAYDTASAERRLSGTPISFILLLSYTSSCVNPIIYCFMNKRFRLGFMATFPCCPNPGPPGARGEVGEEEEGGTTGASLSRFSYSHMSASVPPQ

[14] = target: Cholecystokinin receptor type A (Homo sapiens, UniProt P32238, F107A); test: Displacement of [3H]-SR-27897 from human CCK1 F107A mutant receptor expressed in COS7 cells after 60 mins […]; type: cell-based, COS-7; summary of the method: as §2
Sequence of Cholecystokinin receptor type A (Homo sapiens, UniProt P32238, F107A) (P32238 whole entry F107A): as the sequence (P32238 whole entry W39A) above, with A39W, F107A counted along it

[15] = target: Cholecystokinin receptor type A (Homo sapiens, UniProt P32238, M195A); test: Displacement of [3H]-SR-27897 from human CCK1 M195A mutant receptor expressed in COS7 cells after 60 mins […]; type: cell-based, COS-7; summary of the method: as §2
Sequence of Cholecystokinin receptor type A (Homo sapiens, UniProt P32238, M195A) (P32238 whole entry M195A): as the sequence (P32238 whole entry W39A) above, with A39W, M195A counted along it

[16] = target: Cholecystokinin receptor type A (Homo sapiens, UniProt P32238, R197A); test: Displacement of [3H]-SR-27897 from human CCK1 R197A mutant receptor expressed in COS7 cells after 60 mins […]; type: cell-based, COS-7; summary of the method: as §2
Sequence of Cholecystokinin receptor type A (Homo sapiens, UniProt P32238, R197A) (P32238 whole entry R197A): as the sequence (P32238 whole entry W39A) above, with A39W, R197A counted along it

[17] = target: Cholecystokinin receptor type A (Homo sapiens, UniProt P32238, R336A); test: Displacement of [3H]-SR-27897 from human CCK1 R336A mutant receptor expressed in COS7 cells after 60 mins […]; type: cell-based, COS-7; summary of the method: as §2
Sequence of Cholecystokinin receptor type A (Homo sapiens, UniProt P32238, R336A) (P32238 whole entry R336A): as the sequence (P32238 whole entry W39A) above, with A39W, R336A counted along it

[18] = target: Cholecystokinin receptor type A (Homo sapiens, UniProt P32238, F330A); test: Displacement of [3H]-SR-27897 from human CCK1 F330A mutant receptor expressed in COS7 cells after 60 mins […]; type: cell-based, COS-7; summary of the method: as §2
Sequence of Cholecystokinin receptor type A (Homo sapiens, UniProt P32238, F330A) (P32238 whole entry F330A): as the sequence (P32238 whole entry W39A) above, with A39W, F330A counted along it

[19] = target: Cholecystokinin receptor type A (Homo sapiens, UniProt P32238, I352A); test: Displacement of [3H]-SR-27897 from human CCK1 I352A mutant receptor expressed in COS7 cells after 60 mins […]; type: cell-based, COS-7; summary of the method: as §2
Sequence of Cholecystokinin receptor type A (Homo sapiens, UniProt P32238, I352A) (P32238 whole entry I352A): as the sequence (P32238 whole entry W39A) above, with A39W, I352A counted along it

[20] = target: T2, Cholecystokinin receptor type A; test: Displacement of [125I]-BH-JMV-179 from wild type human CCK1 receptor expressed in COS7 cells after 60 mins by gamma counting; type: cell-based, COS-7
Summary of the method: (§3)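 Transiently transfected COS-7 cells (DMEM, 5% FCS, 37 °C, 5% CO2) were given 2 μg/plate pRFE-Neo vector carrying wild-type or mutant receptor cDNA by modified DEAE-dextran, then replated after 24 h. About 24 h later, cells were washed (PBS pH 6.95, 0.1% BSA) and incubated 60 min at 37 °C with 71 pM 125I-BH-(Thr,Nle)CCK-9 ± competitors. After cold washes, cells were lysed in 0.1 N NaOH and gamma-counted.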

[21] = target: Cholecystokinin receptor type A (Homo sapiens, UniProt P32238, N333A); test: Displacement of [125I]-BH-JMV-179 from human CCK1 receptor N333A mutant expressed in COS7 cells after 60 mins by gamma counting; type: cell-based, COS-7; summary of the method: as §3
Sequence of Cholecystokinin receptor type A (Homo sapiens, UniProt P32238, N333A) (P32238 whole entry N333A): as the sequence (P32238 whole entry W39A) above, with A39W, N333A counted along it

[22] = test system: Cavia porcellus; test: Inhibition of CCK8-induced gall bladder contraction in iv dosed Hartley guinea pig administered 2 mins before CCK8 challenge; type: functional; settings: read-out: ID50 (the source's name)
Summary of the method: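 Male Hartley guinea pigs (400–450 g) are fasted 48 h and anaesthetised with urethane 1.5 g/kg ip. Jugular vein and trachea are cannulated. Test agents are given iv at different doses 2 min before CCK-8 10 ng/kg iv. The read-out is % reduction of contraction area, and […] comes from the regression of inhibition against log dose.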

Compound: O=C(Nc1ccccc1NC(=O)C(CCc1ccccc1)C(=O)O)c1cc2ccccc2[nH]1 (racemic)
IC50 ([1]; read-out: IC50): 6200 nM | IC50 [2]: 717 nM | Ratio IC50 [7]: 8

Compound: O=C(Nc1ccccc1C(=O)NC(Cc1ccccc1)C(=O)O)c1cc2ccccc2[nH]1 (racemic)
IC50 ([1]; read-out: IC50): 16400 nM | Ratio IC50 [7]: 83 | Ki [3]: 59.8 nM | Ki [4]: 22000 nM | Ratio Ki [8]: 368

Compound: O=C(Nc1ccccc1C(=O)NC(CCCc1ccccc1)C(=O)O)c1cc2ccccc2[nH]1 (racemic)
IC50 ([1]; read-out: IC50): 600 nM | IC50 [2]: 107 nM | Ratio IC50 [7]: 6

Compound: O=C(Nc1ccccc1C(=O)NC(CCCCc1ccccc1)C(=O)O)c1cc2ccccc2[nH]1 (racemic)
inhibition [9]: 39%

Compound: O=C(Nc1ccccc1C(=O)NC(CCc1ccccc1)C(=O)NO)c1cc2ccccc2[nH]1 (racemic)
IC50 [2]: 419 nM | inhibition [11]: 37%

Compound: CCOC(=O)C(CCc1ccccc1)NC(=O)c1ccccc1NC(=O)c1cc2ccccc2[nH]1 (racemic)
IC50 [1]: Not Active | inhibition [10]: 24%

Compound: O=C(Nc1ccccc1C(=O)NC(C(=O)O)c1ccccc1)c1cc2ccccc2[nH]1 (racemic)
IC50 [2]: 317 nM

Continued, in another order:

IC50 ([1]; read-out: IC50): 7900 nM | IC50 [2]: 313 nM | Ki [3]: 973 nM | Ki [4]: 1000 nM | IC50 [5]: 420 nM | inhibition [6]: Active
Compound: O=C(Nc1ccccc1C(=O)N[C@@H](CCc1ccccc1)C(=O)O)c1cc2ccccc2[nH]1

IC50 [1]: Not Active | inhibition [9]: 36%
Compound: CC(CCc1ccccc1)NC(=O)c1ccccc1NC(=O)c1cc2ccccc2[nH]1 (racemic)

IC50 ([1]; read-out: IC50): 5100 nM | IC50 [2]: 15.7 nM | Ratio IC50 [7]: 324 | Ki [3]: 3.9 nM | Ki [4]: 15300 nM | Ratio Ki [8]: 3900 | IC50 [5]: 48.9 nM | inhibition [6]: Active
Compound: O=C(Nc1ccccc1C(=O)NC(CCc1ccccc1)C(=O)O)c1cc2ccccc2[nH]1 (racemic)

inhibition [10]: inactive
Compound: NC(=O)C(CCc1ccccc1)NC(=O)c1ccccc1NC(=O)c1cc2ccccc2[nH]1 (racemic)

IC50 ([1]; read-out: IC50): 3800 nM | IC50 [2]: 9.5 nM | Ki [3]: 2.3 nM | Ki [4]: 1000 nM | IC50 [5]: 43.9 nM | inhibition [6]: Active | Ki [12]: 5.8 nM | Ki [13]: 3.7 nM | Ki [14]: 3.8 nM | Ki [15]: 7.6 nM | Ki [16]: 19.6 nM | Ki [17]: 522 nM | Ki [18]: 4.9 nM | Ki [19]: 39.1 nM | Ki [20]: 0.32 nM | Ki [21]: 5 nM
Compound: O=C(Nc1ccccc1C(=O)N[C@H](CCc1ccccc1)C(=O)O)c1cc2ccccc2[nH]1
ED50 [22]: 0.35 µmol/kg
